Bioassay records: PubChem BioAssay, several laboratories
In the library only some 2.5% were active in any assay of this set; here they are far more common.
ADAM10 inh = ADAM10 inhibition, QFRET primary screen | O14672 | recombinant ADAM10, EDANS/DABCYL FRET peptide cleavage, 3 h | inhibition, % at 7 µM | 370,000 compounds, 0.62% hits | AID 720582;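 active = inhibition above a per-campaign cutoff equal to the mean of compounds falling between control-based bounds plus 3 SD, cut at about 20% in these data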;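 also: 0% = DMSO wells while the 100% control is not disclosed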
ADAM17 inh = inhibitors of human ADAM17. P78536. recombinant ADAM17, EDANS/DABCYL FRET peptide cleavage. inhibition, % at 6.95 µM. 370,000 compounds, 0.83% hits. AID 720648;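 active = inhibition above the mean of compounds lying between control limits plus 3 SD, set per campaign, cut at about 8.5% in these data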;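 also: 0% = DMSO-only wells as the low control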
proKLK7 act = activates the human kallikrein-7 zymogen | P49862 | purified proKLK7, EDANS-DABCYL substrate fluorescence; 100% is mature enzyme control, 0% vehicle | activation, % at 7 µM | 370,000 compounds, 0.9% hits;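 active = activation above the mean of all tested compounds plus 3 SD, computed per campaign excluding outliers beyond control limits, cut at about 13% in these data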
Target sequence (P49862 whole entry, looked up): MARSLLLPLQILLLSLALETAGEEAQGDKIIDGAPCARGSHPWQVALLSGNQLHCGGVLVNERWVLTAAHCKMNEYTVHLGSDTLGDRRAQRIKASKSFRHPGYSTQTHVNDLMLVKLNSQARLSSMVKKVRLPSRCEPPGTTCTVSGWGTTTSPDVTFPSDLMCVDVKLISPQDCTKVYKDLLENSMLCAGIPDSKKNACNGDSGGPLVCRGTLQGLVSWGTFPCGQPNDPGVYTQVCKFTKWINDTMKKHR
NR2E3 ag-1 = activates human NR2E3 receptor. Q9Y5X4. CHO-S Gal4-NCOR/VP16-NR2E3 two-hybrid, luciferase. inhibition of corepressor binding, % at 3.98 µM. 360,000 compounds, 0.35% hits;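 active = inhibition above the mean of all tested compounds plus 3 SD, cut at about 70% in these data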;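 also: 0% = DMSO with NR2E3 transfected cells and 100% = cells lacking NR2E3 construct; higher means lower luciferase signal from less NR2E3 corepressor binding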
Target sequence (Q9Y5X4 whole entry, looked up, the tested form may be a part): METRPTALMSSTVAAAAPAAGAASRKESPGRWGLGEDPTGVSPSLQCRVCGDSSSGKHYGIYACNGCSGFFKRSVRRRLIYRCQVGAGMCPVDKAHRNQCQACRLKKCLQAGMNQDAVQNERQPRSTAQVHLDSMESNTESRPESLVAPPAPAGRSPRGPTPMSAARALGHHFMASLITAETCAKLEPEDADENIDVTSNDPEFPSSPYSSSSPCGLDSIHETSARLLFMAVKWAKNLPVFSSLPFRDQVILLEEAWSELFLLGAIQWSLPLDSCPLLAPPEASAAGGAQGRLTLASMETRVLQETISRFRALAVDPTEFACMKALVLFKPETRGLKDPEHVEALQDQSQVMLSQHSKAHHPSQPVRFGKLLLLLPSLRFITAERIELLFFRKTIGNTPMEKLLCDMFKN
JMJD2C inh = blocks human GASC-1 demethylase activity | Q9H3R0 | GST-JMJD2C(1-420) H3K9me3 demethylation, DELFIA europium | inhibition, % at 2.35 µM | 330,000 compounds, 0.069% hits | AID 2099;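 active = more than half of a compound's replicate wells show inhibition beyond 50%, single wells judged on their own value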;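 also: signal counts dimethyl H3K9 product captured on neutravidin plate; 0% = median of DMSO wells and 100% = 0.3 times that DMSO median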
NR2E3 ag-2 = agonists of human nuclear receptor NR2E3; Q9Y5X4; GST-NR2E3/biotin-RetCOR TR-FRET, 1536-well; inhibition of corepressor binding, % at 4.78 µM; 320,000 compounds, 0.12% hits; AID 2300;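 active = percent inhibition above the cutoff of mean plus 3 SD of all tested compounds, set per screening campaign, cut at about 20% in these data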;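 also: 0% = DMSO wells and 100% = biotin wells as full block of FRET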
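Material – GST-tagged NR2E3 plus biotinylated RetCOR corepressor · Quantity – NR2E3 fusion 1.35 nM · Times – 5 h incubation at 4 °C · Medium – pH 7.5 Tris-based buffer · Technique – TR-FRET, Eu(K)-anti-GST donor, streptavidin-D2 acceptor, ex 340, em 617/671 nm · Benchmarks – high control biotin, low control 0.6% DMSO · Format – 1536-well plates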
NR2E3 ag conf = confirmation of human NR2E3 agonists | shares compounds with NR2E3 ag-1 | AID 624378 | CHO-S mammalian two-hybrid NR2E3-NCOR, luciferase luminescence | inhibition, % at 3.98 µM | 2,300 compounds, 51% hits;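 active = average inhibition above a cutoff equal to the mean inhibition of all tested compounds plus one SD, cut at about 70% in these data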;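 also: 0% = DMSO in NR2E3 cells and 100% = DMSO in cells lacking NR2E3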
VP16 counter = reduces GAL4-VP16 reporter signal in NR2E3 counterscreen | 2,300 compounds, 29% hits | shares compounds with NR2E3 ag-1 | inhibition, % at 3.98 µM | CHO-S GAL4-VP16 luciferase reporter, luminescence;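 active = mean inhibition above a cutoff equal to the average over all tested compounds plus one standard deviation, cut at about 70% in these data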;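 also: luciferase from a UAS reporter driven by GAL4-VP16 transactivation; 0% = DMSO with VP16-transfected cells and 100% = DMSO with cells lacking VP16; higher means less reporter light so more repression of VP16 activity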
* = called active by the depositor; i = inactive; nt = no result shown.

SMILES | ADAM10 inh | ADAM17 inh | proKLK7 act | NR2E3 ag-1 | JMJD2C inh | NR2E3 ag-2 | NR2E3 ag conf | VP16 counter
O=C1CN(S(=O)(=O)c2cc(Br)ccc2Br)CCN1 | 6.6 | -2.0 | -0.2 | 1.7 | -6.7 | nt | nt | nt
COC(=O)C12OCC34C(CC5C(C)=C(O)C(=O)CC5(C)C3C(O)C1O)OC(=O)C(OC(=O)C=C(C)C)C24 (stereo unspecified) | 10.4 | 5.3 | -0.4 | 103.4* | nt | nt | 99.5* | 98.4*
COc1ccc(S(=O)(=O)N2CCN(c3ccc(C)cc3C)CC2)cc1OC | 3.6 | 6.2 | 0.4 | 53.4 | -5.3 | -0.3 | 74.4* | 57.0
COc1cc(/C=C2\CC/C(=C\c3cc(OC)c(O)c(OC)c3)C2=O)cc(OC)c1O | -0.4 | 3.9 | 0.4 | 77.2* | -9.9 | 7.2 | 96.4* | 67.4
O=c1cc(-c2ccccc2)nc2c(-c3ccccc3)c(C(F)(F)F)[nH]n12 | i | i | 11.1 | 58.4 | -5.6 | -0.5 | 100.3* | 76.5*
Cc1ccc(NC(=O)CSc2nnnn2-c2ccc3c(c2)OCO3)cc1C | 3.3 | 5.3 | -0.3 | 90.8* | 0.8 | 2.2 | 100.1* | 1.1
O=C(C1=C(O)C(=O)N(c2nccs2)C1c1ccccc1)c1cc2ccccc2o1 (stereo unspecified) | -7.6 | -1.6 | 0.3 | 66.0 | -4.1 | 6.5 | 95.1* | 71.1*
CCOC(=O)c1[nH]c2ccccc2c1N=CN(C)C | -47.1 | -12.9 | -0.3 | -11.2 | 2.1 | 3.7 | nt | nt
CSCCCNC(=O)Cn1nc(Cc2ccncc2)c2ccccc2c1=O | -0.3 | -2.2 | 0.3 | nt | nt | nt | nt | nt
CCn1c(=S)[nH]c2c(c1=O)C(C)(C)Cc1ccccc1-2 | -10.2 | -2.8 | -0.1 | 0.0 | -0.2 | nt | nt | nt
Cc1cccc(N2CCN(S(=O)(=O)c3ccc4c(c3)CC(C)N4C(=O)C3CC3)CC2)c1C (stereo unspecified) | 1.2 | -1.7 | 0.4 | 53.3 | -1.5 | -2.2 | 59.0 | 54.5
CC1=C(CC(=O)c2ccccc2)C(=O)c2ccccc2C1=O | 10.5 | 1.7 | -0.4 | 55.1 | 15.0 | -1.8 | -91.3 | -31.2
CC(C)C[C@H](NC(=O)c1[nH]cnc1C(=O)N[C@@H](Cc1ccccc1)C(=O)OC(C)(C)C)C(=O)OCc1ccccc1 | 12.8 | 6.9 | 0.0 | 12.8 | 0.1 | 3.2 | nt | nt
COc1ccccc1C(=O)NC1CCCCN(Cc2ccccc2C)C1=O (stereo unspecified) | -0.9 | 1.6 | -0.2 | nt | nt | nt | nt | nt
O=C(Cc1ccccc1)NNC(=O)Nc1cccc(Cl)c1 | -2.4 | 3.6 | -0.2 | 1.4 | -6.3 | -0.3 | nt | nt
Cc1ccc(OCc2cc(C(=O)NC3CCCCC3)no2)cn1 | -0.1 | 2.4 | -0.3 | 82.7* | -18.8 | -1.3 | 59.4 | 55.1
CCS(=O)(=O)C(C)(CCl)C(=O)Nc1ccc(C(=O)OC)cc1 (stereo unspecified) | -2.9 | -0.8 | 0.6 | 7.3 | -37.5 | 1.1 | nt | nt
CCCCCCCCn1c2c(c(=N)c3ccccc31)CCC2 | -27.9 | -14.0 | 0.7 | 28.4 | -16.4 | nt | nt | nt
COc1cccc(CN(C)C(=O)c2cc(COc3ccc4ncccc4c3)on2)c1 | 2.6 | -0.3 | 0.0 | 78.9* | -9.6 | 1.0 | 96.6* | 87.7*
CSC1SCC2C(=O)N(C)C(C(C)C)C(=O)OCC(NC(=O)c3cnc4ccccc4n3)C(=O)NC(C)C(=O)N(C)C1C(=O)N(C)C(C(C)C)C(=O)OCC(NC(=O)c1cnc3ccccc3n1)C(=O)NC(C)C(=O)N2C (stereo unspecified) | -4.4 | -5.0 | -0.4 | 102.8* | nt | nt | 98.3* | 94.9*
CCCCn1c(N)c(N(CC(C)C)C(=O)c2ccc(OCC3CCCO3)cc2)c(=O)[nH]c1=O (stereo unspecified) | 1.5 | -3.3 | -0.8 | -2.1 | 9.9 | -5.6 | nt | nt
COc1ccc(NC(=O)Nc2ccc3c(c2)C(=O)N([C@H](C)CO)C[C@H](C)[C@@H](CN(C)S(=O)(=O)c2ccc(OC)cc2)O3)cc1 | 8.9 | 3.2 | 0.7 | -19.5 | 29.3 | nt | nt | nt
CC(C)(C)c1ccc(-c2noc(CCC(=O)Nc3cccnc3)n2)cc1 | 2.1 | 2.4 | -0.1 | 83.7* | -1.2 | 6.2 | 75.1* | 79.2*
CCN(CC(=O)NCc1cccs1)C(=O)c1ccc(-c2cccc(C(F)(F)F)c2)o1 | -1.1 | 0.9 | 0.6 | 54.3 | -4.7 | 1.2 | 20.3 | -6.8
c1ccc(-c2noc(-c3ccc4ccccc4c3)n2)nc1 | nt | nt | nt | 48.4 | -0.8 | -1.6 | 18.7 | -44.3
SMILES | ADAM10 inh | ADAM17 inh | proKLK7 act | NR2E3 ag-1 | JMJD2C inh | NR2E3 ag-2 | NR2E3 ag conf | VP16 counter
Cc1ccc(NC(=S)N=Nc2c(O)[nH]c3ccccc23)cc1 | -0.1 | 0.0 | -0.2 | 62.1 | -5.8 | 2.9 | 24.8 | 6.2
Cn1nnnc1Sc1ncnc2scc(-c3ccccc3)c12 | 4.2 | 1.6 | -0.3 | 63.1 | 1.5 | -0.3 | -17.9 | 9.6
CS(=O)(=O)N(Cc1ccccc1)c1ccc(C(=O)N2CCc3ccccc3C2)cc1 | -6.3 | -2.8 | 0.6 | 2.4 | -5.3 | 3.0 | nt | nt
COc1ccccc1C(=O)C1CCCN(C(=O)c2cccc(Cn3cccn3)c2)C1 (stereo unspecified) | 1.4 | 2.5 | 0.8 | 24.8 | 1.4 | 0.5 | nt | nt
Cc1nnc(SC(C)C(=O)Nc2sc3c(c2C#N)CCCC3)[nH]c1=O (stereo unspecified) | -6.2 | 0.1 | 0.3 | -3.4 | -10.4 | 1.5 | nt | nt
CCCC1CCC2(CC1)CCC2OC(=O)Nc1cccc(Cl)c1 (stereo unspecified) | -3.1 | -1.9 | nt | nt | nt | nt | nt | nt
COc1ccccc1C=C1SC(=S)NC1=O | -12.1 | 1.8 | -0.9 | 22.2 | nt | nt | nt | nt
Cc1cc(C)n(-c2ccc(Cl)c(C(=O)Nc3cc(C(F)(F)F)ccc3Cl)n2)n1 | -12.2 | -2.8 | 0.8 | 6.6 | 4.1 | -0.5 | nt | nt
CC(=NNC(=S)SCc1ccccc1)c1ccccn1 | 5.8 | -2.6 | 0.0 | 65.4 | nt | nt | 11.0 | 28.5
Cc1ccc(-n2nc3c(=O)n(CC(=O)NC(C)CCc4ccccc4)nc(C)c3c2C)cc1 (stereo unspecified) | nt | nt | nt | 55.0 | -0.6 | 1.2 | 52.0 | 65.3
O=C(CCCN1C(=O)C(=Cc2ccc3c(c2)OCO3)SC1=S)Nc1ccc(C(=O)O)c(O)c1 | -5.8 | -2.8 | -0.4 | 50.0 | nt | nt | 8.2 | 65.8
COc1ccc2c(CC(=O)O)cc(=O)oc2c1 | -290.1 | -105.8 | -1.3 | -10.1 | -5.7 | -0.6 | nt | nt
Cc1cc(N2CCN(C(=O)c3cccs3)CC2)c(F)cc1[N+](=O)[O-] | 11.4 | 4.1 | 0.1 | 79.0* | -2.4 | 3.0 | 82.3* | 65.9
c1ccc(N2CCN(c3nc(-c4ccccn4)nc4ccccc34)CC2)cc1 | 1.4 | -3.1 | 0.2 | 99.5* | -0.9 | -0.4 | 22.7 | 15.1
O=C(Nc1c(-c2ccc(F)cc2)nc2ncccn12)c1ccc(F)cc1 | -372.7 | -105.2 | 11.5 | nt | nt | nt | nt | nt
COc1ccc(Cn2cc(CN3CC(N4CCN(CCN(C)C)CC4)CS3(=O)=O)nn2)cc1 (stereo unspecified) | -5.3 | -5.7 | -0.5 | -3.9 | nt | nt | nt | nt
